Measurements reported in article PMC7274130 (Biochimica et Biophysica Acta. Proteins and Proteomics, 2020).
Each block holds one substance with its values, some of them ahead of it.

Experiments:
[1] = cited from earlier work
[2] = Degradation of [3H]-THF-γ2 on incubation with human whole blood; format: in vitro ADME; settings: 37 °C, radio-TLC, mean ± SD, n = 3
In short: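 Heparinized whole blood from three healthy male donors. 1 ml was pre-warmed 5 min at 37 °C, then spiked with [3H]-THF (Pro- or C-terminal Leu-labelled; final 93 nmol ml−1) and shaken at 37 °C, sampled 0–60 min. Stopped with ice-cold water/acetonitrile; supernatants were dichloromethane-extracted. The aqueous phase went to silica radio-TLC with 1 cm scintillation counting, and fragments were assigned by synthetic-peptide Rf. Mean ± […], n = 3.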

[3] = Degradation of [3H]-THF-γ2 on incubation with rat whole blood; format: in vitro ADME; settings: 37 °C, radio-TLC, mean ± SD, n = 3
[4] = Degradation of [3H]-THF-γ2 on incubation with mouse whole blood; format: in vitro ADME; settings: 37 °C, radio-TLC; for amount of minor degradation product, % of total: over the 60 min incubation with [3H]-THF
[5] = 60 min incubation with [3H]-THF

Substance: H-LEDGPKFL-OH [THF-γ2]
- half-life of THF in human plasma [1]: about 12 min

- concentration of degradation product, % of the total peptides present [2, 5]: 30.36% ± 7.84
- concentration of degradation product, % of the total peptides present ([3]; 20 min incubation with [3H]-THF): 27.80% ± 3.32
Substance: H-DGPKFL-OH [3–8]

Substance: H-Gly-Pro-Lys-Phe-Leu-OH [4–8]
- amount of minor degradation product, % of total [4]: < 10 % of total

- concentration of degradation product, % of the total peptides present ([4]; 60 min incubation with [3H]-THF, mean ± SD, n = 3): 36.52% ± 2.69
- concentration of degradation product, % of the total peptides present ([2]; 5 min incubation with [3H]-THF): 2.16% ± 0.96
- concentration of degradation product, % of the total peptides present ([3]; 5 min incubation with [3H]-THF): 4.72% ± 1.05
- concentration of degradation product, % of the total peptides present [3, 5]: 54.90% ± 0.87
Substance: H-Glu-Asp-Gly-Pro-Lys-OH [2–6]

- amount of minor degradation product, % of total [4]: < 10 % of total
Substance: H-LEDGPK-OH [1–6]
